Source: ChEMBL document CHEMBL1123656, “Synthesis and antitumor activity of tropolone derivatives. 4” (1987)

Experiments:
Type in all cases: functional, Mus musculus
[1] = tested on: P388; assay: Compound was evaluated for activity against P388 leukemia, at an intraperitoneal dose of 50 mg/kg
Method in brief: (§1)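 Mice bearing P388 leukemia were given the compound intraperitoneally, with activity read out as T/C (%). The full protocol is cited to earlier work.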

[2] = tested on: P388; assay: Compound was evaluated for activity against P388 leukemia, at an intraperitoneal dose of 12.5 mg/kg; method in brief: as §1
[3] = tested on: P388; assay: Compound was evaluated for activity against P388 leukemia, at an intraperitoneal dose of 25 mg/kg; method in brief: as §1
[4] = tested on: P388; assay: Compound was evaluated for activity against P388 leukemia, at an intraperitoneal dose of 200 mg/kg; method in brief: as §1
[5] = tested on: P388; assay: Compound was evaluated for activity against P388 leukemia, at an intraperitoneal dose of 100 mg/kg; method in brief: as §1
[6] = tested on: P388; assay: Compound was evaluated for activity against P388 leukemia, at an intraperitoneal dose of 400 mg/kg; method in brief: as §1
[7] = tested on: P388; assay: Compound was evaluated for activity against P388 leukemia, at an intraperitoneal dose of 20 mg/kg; method in brief: as §1
[8] = tested on: P388; assay: Compound was evaluated for activity against P388 leukemia, at an intraperitoneal dose of 3.1 mg/kg; method in brief: as §1
[9] = tested on: P388; assay: Compound was evaluated for activity against P388 leukemia, at an intraperitoneal dose of 6.3 mg/kg; method in brief: as §1
[10] = tested on: P388; assay: Compound was evaluated for activity against P388 leukemia, at an intraperitoneal dose of 5 mg/kg; method in brief: as §1
[11] = tested on: P388; assay: Compound was evaluated for activity against P388 leukemia, at an intraperitoneal dose of 10 mg/kg; method in brief: as §1

SMILES | T/C [1] [%] | T/C [2] [%] | T/C [3] [%] | T/C [4] [%] | T/C [5] [%] | other results
COc1ccc(C(c2ccc(C(C)C)cc(=O)c2O)c2ccc3ccccc3c2O)cc1 (configuration not stated) | 108 | 105 | 125 | – | – | –
COc1ccc(C(C2=C(C)C(=O)c3ccccc3C2=O)c2ccc(C(C)C)cc(=O)c2O)cc1 (configuration not stated) | – | – | – | 131 | 114 | T/C [6]: 72%
COc1ccc(C(c2ccc(C(C)C)cc(=O)c2O)c2c(O)c(C(=O)O)cc3ccccc23)cc1 (configuration not stated) | – | – | – | 0 | 141 | T/C [7]: 106%
COc1ccc(C(c2cc(C(C)(C)C)ccc2O)c2ccc(C(C)C)cc(=O)c2O)cc1 (configuration not stated) | 116 | – | 116 | – | 120 | –
COc1ccc(C(c2ccc(C(C)C)cc(=O)c2O)c2ccc3cccnc3c2O)cc1 (configuration not stated) | – | 141 | – | – | – | T/C [8]: 144%; T/C [9]: 151%
COc1ccc(C(c2ccc(C(C)C)cc(=O)c2O)c2c(O)cc3oc(-c4ccccc4)cc(=O)c3c2O)cc1 (configuration not stated) | – | – | 127 | 148 | 136 | –
COc1ccc(C(c2cc(O)ccc2O)c2ccc(C(C)C)cc(=O)c2O)cc1 (configuration not stated) | 128 | 128 | 142 | – | – | –
COc1ccc(C(c2ccc(C(C)C)cc(=O)c2O)c2c(O)oc3ccccc3c2=O)cc1 (configuration not stated) | – | – | – | – | – | T/C [10]: 128%; T/C [11]: 117%; T/C [7]: 127%
COc1ccc(C(C2=C(O)C(=O)c3ccccc3C2=O)c2ccc(C(C)C)cc(=O)c2O)cc1 (configuration not stated) | 0 | – | – | – | – | T/C [10]: 108%; T/C [7]: 129%
CCOC(c1ccc(OC)cc1)c1ccc(C(C)C)cc(=O)c1O (configuration not stated) | – | – | – | – | 148 | –
COc1ccc(C(c2ccc(C(C)C)cc(=O)c2O)C2Oc3c(Cl)c(OC)cc(OC)c3C2=O)cc1 (configuration not stated) | 109 | – | 117 | – | 130 | –
COc1ccc(C(c2cc(C(C)(C)C)cc(O)c2O)c2ccc(C(C)C)cc(=O)c2O)cc1 (configuration not stated) | 168 | 110 | 127 | – | – | –
COc1ccc(C(c2ccc(O)cc2O)c2ccc(C(C)C)cc(=O)c2O)cc1 (configuration not stated) | 98 | – | – | 136 | 104 | –
